The values below come from ChEMBL document CHEMBL4406821, “Novel dual inhibitors targeting CDK4 and VEGFR2 synergistically suppressed cancer progression and angiogenesis” (Eur J Med Chem, 2019).

Molecules are shown by their SMILES. Calls of active or inactive are those of the source. The rule behind the calls is not given here.

Data set [1] concerns SiHa. Put plainly: Antiangiogenic activity against human SiHa cells xenografted in NOD/SCID BALB/c mouse assessed as reduction in CD31 expression at 40 mg/kg, po measured after 21 days by hematoxylin and eosin staining based immunohistochemistry. The class given is functional, organism-based. The method in brief:
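Female NOD/SCID Balb/c mice, 6–8 weeks old, received 2×10^6 SiHa cells subcutaneously in the right flank. Once tumors reached 100 mm³, mice were randomized, 5 per group, and gavaged once daily for 21 days. Formalin-fixed, paraffin-embedded tumor sections were stained with Ki67 or CD31 antibody (1:100, 4 °C overnight), then biotin secondary and ABC-peroxidase/DAB, with hematoxylin counterstain.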

The test system of a further data set is HeLa. Put plainly: Induction of apoptosis in human HeLa cells at 40 nM incubated for 48 hrs by annexin V FITC and propidium iodide staining based flow cytometry. The class given is functional, cell-based. The method in brief:
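Cells were treated for 48 h, stained with FITC Annexin V and PI, and analyzed by flow cytometry to count early and late apoptotic cells.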

The target of data set [2] is CDK6/cyclin D3 (Homo sapiens) (UniProt P30281+Q00534). The data set can be described thus: Inhibition of recombinant human full length CDK6/cyclinD3 at 1 uM using histone H1 as substrate incubated for 40 mins in presence of [gamma-33P]-ATP by scintillation counting method relative to control. The class given is protein-complex assay.
For data set [3], the target named is Insulin-like growth factor 1 receptor (Homo sapiens) (UniProt P08069). The data set can be described thus: Inhibition of recombinant activated human IGF1R (959 to end residues) at 1 uM using KKKSPGEYVNIEFG as substrate incubated for 40 mins in presence of [gamma-33P]-ATP by scintillation counting method relative to control. The method in brief:
(§1)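 Kinase panel profiling at 1 μM performed by Eurofins KinaseProfiler; percent inhibition reported as mean of two independent experiments.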

Data set [4] concerns the target Mitogen-activated protein kinase kinase kinase 9 (Homo sapiens) (UniProt P80192). The data set can be described thus: Inhibition of recombinant human MLK1 (134 to 414 residues) at 1 uM using casein as substrate incubated for 40 mins in presence of [gamma-33P]-ATP by scintillation counting method relative to control.
Data set [5] can be described thus: Clearance in Sprague-Dawley rat at 10 mg/kg, po by HPLC-MS analysis. The class given is ADME, organism-based. Particulars: in vivo. Summed up: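 Rats fitted with jugular vein catheters for serial blood sampling. Compound dissolved in saline with 5% (v/v) DMSO and given as a single 10 mg/kg dose iv or po after an overnight fast, n = 5 per group. Plasma isolated at once and measured by HPLC with tandem MS detection. Parameters derived by noncompartmental fitting.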

Data set [6] concerns the target Angiopoietin-1 receptor (Homo sapiens) (UniProt Q02763). The data set can be described thus: Inhibition of recombinant human TIE2 (771 to end residues) at 1 uM using EFPIYDFLPAKKK as substrate incubated for 40 mins in presence of [gamma-33P]-ATP by scintillation counting method relative to control.
The test system of the next data set is MDA-MB-231. Put plainly: Induction of apoptosis in human MDA-MB-231 cells assessed as increase in late apoptotic cells at 20 to 40 nM incubated for 48 hrs by annexin V FITC and propidium iodide staining based flow cytometry. It is filed as functional, cell-based. The method in brief: (§2)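 Annexin V-FITC/PI double staining with flow-cytometric readout. MDA-MB-231, T-47D, SiHa and HeLa cells were treated with graded concentrations for 48 h. MDA-MB-231 and T-47D were grown in DMEM and SiHa in 1640 medium, each with 10% FBS and 1% penicillin/streptomycin at 37°C under 5% CO2. Early- and late-stage apoptotic fractions were scored.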

Data set [7] relates to Serine/threonine-protein kinase B-raf (Homo sapiens), P15056 [V600E]. Put plainly: Inhibition of recombinant human BRAF V599E mutant (416 to end residues) at 1 uM using myelin as substrate incubated for 40 mins in presence of [gamma-33P]-ATP by scintillation counting method relative to control. The method in brief: as §1
For data set [8], the target named is Mitogen-activated protein kinase 11 (Homo sapiens) (UniProt Q15759). Put plainly: Inhibition of recombinant human full length SAPK2b at 1 uM using myelin basic protein as substrate incubated for 40 mins in presence of [gamma-33P]-ATP by scintillation counting method relative to control. The method in brief: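 Single-point inhibition at 1 uM measured in a commercial kinase profiling panel (KinaseProfiler); each value is the mean of two independent experiments.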
Chain of Mitogen-activated protein kinase 11 (Homo sapiens) (Q15759 whole entry): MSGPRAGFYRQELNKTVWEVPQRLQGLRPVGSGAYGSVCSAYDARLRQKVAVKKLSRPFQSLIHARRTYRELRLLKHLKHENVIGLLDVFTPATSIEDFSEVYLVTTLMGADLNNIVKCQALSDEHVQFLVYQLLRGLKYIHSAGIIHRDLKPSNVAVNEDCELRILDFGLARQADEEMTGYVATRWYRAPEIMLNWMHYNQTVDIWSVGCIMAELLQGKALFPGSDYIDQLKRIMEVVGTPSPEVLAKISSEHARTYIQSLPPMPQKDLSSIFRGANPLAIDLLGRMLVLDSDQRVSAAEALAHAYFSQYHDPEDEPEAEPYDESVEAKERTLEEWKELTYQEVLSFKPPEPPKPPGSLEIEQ

In data set [9] the test system is SiHa. Put plainly: Induction of apoptosis in human SiHa cells assessed as increase in late apoptotic cells at 20 to 40 nM incubated for 48 hrs by annexin V FITC and propidium iodide staining based flow cytometry. The class given is functional, cell-based. The method in brief: as §2
For data set [10], the target named is Receptor-interacting serine/threonine-protein kinase 1 (Homo sapiens) (UniProt Q13546). The data set can be described thus: Inhibition of recombinant human RIPK1 (8 to 322 residues) at 1 uM using myelin basic protein as substrate incubated for 40 mins in presence of [gamma-33P]-ATP by scintillation counting method relative to control.
Chain of Receptor-interacting serine/threonine-protein kinase 1 (Homo sapiens) (Q13546 whole entry, the tested form may be a part): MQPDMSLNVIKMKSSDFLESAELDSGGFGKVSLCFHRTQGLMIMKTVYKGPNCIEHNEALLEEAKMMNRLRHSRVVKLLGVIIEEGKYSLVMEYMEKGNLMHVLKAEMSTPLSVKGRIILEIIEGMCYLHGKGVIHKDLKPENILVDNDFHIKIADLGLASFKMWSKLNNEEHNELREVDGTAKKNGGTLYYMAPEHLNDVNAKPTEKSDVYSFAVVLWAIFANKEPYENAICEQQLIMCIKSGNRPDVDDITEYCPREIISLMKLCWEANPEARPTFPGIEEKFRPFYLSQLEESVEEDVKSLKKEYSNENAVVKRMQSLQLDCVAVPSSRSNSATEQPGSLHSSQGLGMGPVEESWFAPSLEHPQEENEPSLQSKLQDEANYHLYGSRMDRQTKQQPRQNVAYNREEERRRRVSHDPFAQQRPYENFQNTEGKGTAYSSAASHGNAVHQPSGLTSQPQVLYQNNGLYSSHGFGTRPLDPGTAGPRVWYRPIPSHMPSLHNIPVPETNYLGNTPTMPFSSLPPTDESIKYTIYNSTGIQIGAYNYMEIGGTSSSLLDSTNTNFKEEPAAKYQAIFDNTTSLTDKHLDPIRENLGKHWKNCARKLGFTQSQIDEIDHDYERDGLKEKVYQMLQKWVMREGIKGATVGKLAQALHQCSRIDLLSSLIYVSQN
Data set [11] can be described thus: Volume of distribution in Sprague-Dawley rat at 10 mg/kg, iv by HPLC-MS analysis. It is filed as ADME, organism-based. Conditions: in vivo.
In data set [12] the target is Epidermal growth factor receptor (Homo sapiens) (UniProt P00533). Put plainly: Inhibition of recombinant human EGFR (696 to end residues) at 1 uM using poly(Glu, Tyr) 4:1 as substrate incubated for 40 mins in presence of [gamma-33P]-ATP by scintillation counting method relative to control. Summed up: as §1
Data set [13] addresses Casein kinase I isoform gamma-1 (Homo sapiens) (UniProt Q9HCP0). Put plainly: Inhibition of recombinant human CK1gamma1 (25 to 355 residues) at 1 uM using KRRRALS(p)VAS as substrate incubated for 40 mins in presence of [gamma-33P]-ATP by scintillation counting method relative to control. Summed up: as §1
The test system of another data set is T47D. The data set can be described thus: Induction of cell cycle arrest in human T47D cells assessed as accumulation in G2/M phase at 20 to 40 nM incubated for 36 hrs by propidium iodide staining based flow cytometry. It is filed as functional. Summed up:
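Cells were treated with graded concentrations for 36 h, then fixed overnight in 70% ice-cold ethanol at 4°C and resuspended in PBS. Staining used 50 µg/ml PI plus 5 µg/ml RNase at 37°C for 30 min. DNA content was analysed by FACS to give G0/G1, S and G2/M fractions.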

The subject of data set [14] is Hepatocyte growth factor receptor (Homo sapiens), P08581 [D1246H]. Put plainly: Inhibition of recombinant human Met D1246H mutant (974 to end residues) at 1 uM using KKKGQEEEYVFIE as substrate incubated for 40 mins in presence of [gamma-33P]-ATP by scintillation counting method relative to control.
The target of data set [15] is SRSF protein kinase 3 (Homo sapiens) (UniProt Q9UPE1). Put plainly: Inhibition of recombinant human full length MSSK1 at 1 uM using ERMRPRKRQGSVRRRV as substrate incubated for 40 mins in presence of [gamma-33P]-ATP by scintillation counting method relative to control.
Chain of SRSF protein kinase 3 (Homo sapiens) (Q9UPE1 whole entry): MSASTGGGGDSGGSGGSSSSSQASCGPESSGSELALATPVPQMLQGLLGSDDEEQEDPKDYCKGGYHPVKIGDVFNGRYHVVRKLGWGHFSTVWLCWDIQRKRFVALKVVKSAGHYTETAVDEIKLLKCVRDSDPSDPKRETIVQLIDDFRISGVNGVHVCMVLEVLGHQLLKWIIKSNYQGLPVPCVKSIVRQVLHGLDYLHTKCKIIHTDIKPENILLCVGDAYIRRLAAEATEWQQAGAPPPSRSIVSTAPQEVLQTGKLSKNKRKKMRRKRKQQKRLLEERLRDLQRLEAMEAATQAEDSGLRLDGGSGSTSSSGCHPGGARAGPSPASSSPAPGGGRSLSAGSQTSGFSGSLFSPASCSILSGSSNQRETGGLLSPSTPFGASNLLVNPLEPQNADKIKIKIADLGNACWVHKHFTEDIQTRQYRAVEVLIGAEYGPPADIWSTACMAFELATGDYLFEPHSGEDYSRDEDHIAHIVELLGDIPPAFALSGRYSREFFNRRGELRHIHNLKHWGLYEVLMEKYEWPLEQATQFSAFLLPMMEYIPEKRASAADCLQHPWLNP
Data set [16] concerns the target Casein kinase II subunit alpha (Homo sapiens) (UniProt P68400). Put plainly: Inhibition of recombinant full length human CK2alpha1 at 1 uM using RRRDDDSDDD as substrate incubated for 40 mins in presence of [gamma-33P]-ATP by scintillation counting method relative to control. Summed up:
as §1

Data set [17] deals with Serine/threonine-protein kinase SBK1 (Homo sapiens) (UniProt Q52WX2). Put plainly: Inhibition of recombinant human full length SBK1 at 1 uM using KKLRRTLSVA as substrate incubated for 40 mins in presence of [gamma-33P]-ATP by scintillation counting method relative to control.

Chain of Hepatocyte growth factor receptor (Homo sapiens), P08581 [D1246H] (P08581 with tags, fused parts or gaps D1246H): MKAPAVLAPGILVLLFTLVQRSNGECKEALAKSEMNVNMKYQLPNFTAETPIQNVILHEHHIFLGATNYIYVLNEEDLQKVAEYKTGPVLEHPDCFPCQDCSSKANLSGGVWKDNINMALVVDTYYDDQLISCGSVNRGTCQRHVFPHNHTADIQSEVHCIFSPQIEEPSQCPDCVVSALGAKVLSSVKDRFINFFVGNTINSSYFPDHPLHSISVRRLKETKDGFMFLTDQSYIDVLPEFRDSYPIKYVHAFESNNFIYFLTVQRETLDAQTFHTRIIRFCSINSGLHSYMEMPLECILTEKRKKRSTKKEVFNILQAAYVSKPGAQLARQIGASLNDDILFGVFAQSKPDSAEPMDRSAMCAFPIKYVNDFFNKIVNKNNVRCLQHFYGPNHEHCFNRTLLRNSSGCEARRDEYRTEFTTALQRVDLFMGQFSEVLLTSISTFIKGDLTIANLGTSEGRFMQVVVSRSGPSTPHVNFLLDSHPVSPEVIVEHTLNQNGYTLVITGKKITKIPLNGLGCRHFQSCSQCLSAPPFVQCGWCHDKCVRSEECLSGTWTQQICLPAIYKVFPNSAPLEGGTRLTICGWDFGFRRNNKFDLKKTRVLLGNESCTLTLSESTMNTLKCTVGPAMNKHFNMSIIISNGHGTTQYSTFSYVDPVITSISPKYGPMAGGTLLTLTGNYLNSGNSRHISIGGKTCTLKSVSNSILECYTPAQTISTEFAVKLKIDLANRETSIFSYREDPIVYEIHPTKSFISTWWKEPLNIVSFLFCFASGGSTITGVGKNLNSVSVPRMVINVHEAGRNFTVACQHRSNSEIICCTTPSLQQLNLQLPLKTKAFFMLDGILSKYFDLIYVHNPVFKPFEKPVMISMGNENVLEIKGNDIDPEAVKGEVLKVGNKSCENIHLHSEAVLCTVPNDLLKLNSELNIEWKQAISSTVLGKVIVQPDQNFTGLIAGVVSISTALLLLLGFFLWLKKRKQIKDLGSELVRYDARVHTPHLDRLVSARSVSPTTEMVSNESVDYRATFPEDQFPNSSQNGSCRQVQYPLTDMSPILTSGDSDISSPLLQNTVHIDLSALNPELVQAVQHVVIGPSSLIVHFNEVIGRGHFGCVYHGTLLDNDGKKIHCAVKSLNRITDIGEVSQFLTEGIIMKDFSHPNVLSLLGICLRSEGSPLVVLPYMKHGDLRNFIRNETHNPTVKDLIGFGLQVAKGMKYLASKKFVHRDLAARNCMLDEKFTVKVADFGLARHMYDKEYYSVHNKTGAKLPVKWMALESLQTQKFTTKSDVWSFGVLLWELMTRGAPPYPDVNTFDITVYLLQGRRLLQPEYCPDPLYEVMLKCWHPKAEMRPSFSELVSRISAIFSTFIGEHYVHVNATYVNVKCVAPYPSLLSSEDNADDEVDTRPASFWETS
Chain of Angiopoietin-1 receptor (Homo sapiens) (Q02763 whole entry): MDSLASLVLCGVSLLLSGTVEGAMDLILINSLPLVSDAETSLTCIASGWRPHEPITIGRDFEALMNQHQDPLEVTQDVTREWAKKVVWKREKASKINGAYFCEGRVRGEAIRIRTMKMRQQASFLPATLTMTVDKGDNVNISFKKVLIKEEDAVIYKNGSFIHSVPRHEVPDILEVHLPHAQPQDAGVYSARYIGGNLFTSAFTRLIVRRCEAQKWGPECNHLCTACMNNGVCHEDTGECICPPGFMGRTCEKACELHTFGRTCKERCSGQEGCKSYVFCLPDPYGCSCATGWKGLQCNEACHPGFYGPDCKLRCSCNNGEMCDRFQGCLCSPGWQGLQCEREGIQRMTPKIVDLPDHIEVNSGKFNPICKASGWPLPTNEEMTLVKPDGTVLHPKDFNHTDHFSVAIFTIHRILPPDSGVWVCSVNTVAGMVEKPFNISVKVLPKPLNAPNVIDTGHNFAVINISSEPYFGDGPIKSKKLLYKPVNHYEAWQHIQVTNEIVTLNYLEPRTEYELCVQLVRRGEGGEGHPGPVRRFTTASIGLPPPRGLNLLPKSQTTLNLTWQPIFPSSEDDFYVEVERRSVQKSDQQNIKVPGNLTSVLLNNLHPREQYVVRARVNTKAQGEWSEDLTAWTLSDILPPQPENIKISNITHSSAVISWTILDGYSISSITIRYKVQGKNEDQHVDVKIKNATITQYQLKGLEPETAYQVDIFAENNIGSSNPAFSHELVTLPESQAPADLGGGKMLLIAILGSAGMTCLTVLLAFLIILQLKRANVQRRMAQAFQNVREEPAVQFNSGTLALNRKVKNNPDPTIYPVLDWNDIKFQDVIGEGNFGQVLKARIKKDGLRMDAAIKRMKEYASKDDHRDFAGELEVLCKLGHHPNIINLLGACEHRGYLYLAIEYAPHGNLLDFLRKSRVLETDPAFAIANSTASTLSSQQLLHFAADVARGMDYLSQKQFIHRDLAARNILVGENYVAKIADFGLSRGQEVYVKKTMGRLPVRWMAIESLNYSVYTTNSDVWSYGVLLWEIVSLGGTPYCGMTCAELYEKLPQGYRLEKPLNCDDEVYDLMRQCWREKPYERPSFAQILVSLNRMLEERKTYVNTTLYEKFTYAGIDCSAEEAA
Chain of Casein kinase I isoform gamma-1 (Homo sapiens) (Q9HCP0 whole entry, looked up, the tested form may be a part, canonical isoform): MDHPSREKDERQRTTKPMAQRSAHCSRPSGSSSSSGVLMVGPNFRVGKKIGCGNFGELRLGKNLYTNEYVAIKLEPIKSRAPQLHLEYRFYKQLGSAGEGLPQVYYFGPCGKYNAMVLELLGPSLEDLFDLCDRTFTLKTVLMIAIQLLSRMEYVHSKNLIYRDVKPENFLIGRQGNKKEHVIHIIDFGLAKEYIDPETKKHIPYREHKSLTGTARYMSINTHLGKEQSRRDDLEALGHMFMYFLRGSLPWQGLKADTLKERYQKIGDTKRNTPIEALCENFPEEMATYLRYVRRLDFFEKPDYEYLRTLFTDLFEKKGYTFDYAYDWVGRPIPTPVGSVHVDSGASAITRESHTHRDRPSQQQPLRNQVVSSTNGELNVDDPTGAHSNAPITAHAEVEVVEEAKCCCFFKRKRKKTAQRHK
Chain of Casein kinase II subunit alpha (Homo sapiens) (P68400 whole entry, looked up): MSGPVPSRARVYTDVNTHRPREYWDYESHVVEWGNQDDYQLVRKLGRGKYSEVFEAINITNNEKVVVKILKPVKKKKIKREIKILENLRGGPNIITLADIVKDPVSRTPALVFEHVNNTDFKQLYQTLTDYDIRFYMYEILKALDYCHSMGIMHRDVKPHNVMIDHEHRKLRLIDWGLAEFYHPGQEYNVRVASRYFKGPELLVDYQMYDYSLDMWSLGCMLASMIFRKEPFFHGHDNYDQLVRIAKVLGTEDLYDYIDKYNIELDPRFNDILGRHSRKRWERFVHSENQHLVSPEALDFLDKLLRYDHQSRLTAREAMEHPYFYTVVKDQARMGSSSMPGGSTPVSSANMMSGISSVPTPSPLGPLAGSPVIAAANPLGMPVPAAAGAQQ

In the case of `COc1cc2nccc(Oc3ccc(NC(=O)C4(C(=O)Nc5ccc(F)cc5)CC4)cc3)c2cc1OC` [CABOZANTINIB], in the data set on SiHa [1], the inhibition entry is “Active”. Also, the outcome in the data set on HeLa was Active.
In the case of `Cc1ccc(NC(=O)C2(C(=O)Nc3ccc(Nc4ncc(F)c(-c5cc(F)c6nc(C)n(C(C)C)c6c5)n4)cc3)CC2)cc1`, the inhibition amounted to 94% in data set [2]; 37% in data set [3]; 1% in [4]; 23% in [6]; 45% in [7]; 0% in data set [8]. The inhibition in data set [10] amounted to 15%; in data set [12], 28%; in data set [13], 23%; in [14], 55%; in data set [15], 2%; in data set [16] it was 36%. The inhibition in data set [17] was found to be 13%. Also, the CL/F in data set [5] was 33.3 mL/min/kg. Besides, the result with MDA-MB-231, with SiHa [9] and in the data set with T47D was Active. Further, the Vd in data set [11] worked out at 2 L/kg.
